Reference: paper PMC5087271 (Nature methods, 2015)
Entries after “also recorded” stand apart in the source; their conditions may differ. Ends that are not written are not given here.

Key:
human PAR1 = target: T1, human PAR1 (Homo sapiens, UniProt P25116); assay type: binding; settings: PEG spacer carrying PAR1 N terminus with the SFLLRN ligand replaced
T1 sequence (P25116 36-397): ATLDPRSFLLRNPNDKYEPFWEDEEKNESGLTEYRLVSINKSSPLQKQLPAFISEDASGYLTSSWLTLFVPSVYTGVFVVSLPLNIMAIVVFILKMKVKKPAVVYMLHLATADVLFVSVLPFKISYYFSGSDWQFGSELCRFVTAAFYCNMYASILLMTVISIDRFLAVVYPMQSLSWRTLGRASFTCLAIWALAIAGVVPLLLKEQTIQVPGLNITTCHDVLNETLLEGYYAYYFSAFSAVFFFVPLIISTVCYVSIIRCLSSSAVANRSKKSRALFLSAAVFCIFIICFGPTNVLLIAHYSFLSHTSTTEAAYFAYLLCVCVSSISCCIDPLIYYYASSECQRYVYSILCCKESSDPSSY

platelets = settings: at 200 μM peptide; cited from earlier work
[1] = test system: PAR1 complexed with the antagonist vorapaxar; assay type: binding, human; settings: vorapaxar-blocked versus free PAR1
Method in brief: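 Human PAR1 (residues Ala36–Tyr397) expressed in Sf9 cells via baculovirus and purified with 100 nM vorapaxar during lysis and solubilisation, then 1 μM through Ni-NTA, M1 and SEC. Reconstituted at 10 μM into DOPC/CHS liposomes, diluted 300-fold, adsorbed on mica. Cys-peptide ligand coupled to PEG-tipped cantilevers. Probed at 0.25 kHz, 30–50 nm amplitude, ~150 pN, ~27 °C. Free-energy landscape fitted from DFS plots.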

PAR1 = test: cell-based assays of antagonist dissociation from PAR1
[2] = target: T2, SFLLRN tethered ligand peptide (TRAP) (Homo sapiens); test: FD-based AFM
T2 chain: SFLLRN

[3] = target: T3, SFLLRN tethered ligand peptide (TRAP) (Homo sapiens, vorapaxar-bound PAR1); test: FD-based AFM
T3 chain: SFLLRN

SFLLAN peptide = target: T4, SFLLAN peptide (Homo sapiens); test: FD-based AFM
T4 chain: SFLLAN

SALLRN peptide = target: T5, SALLRN peptide (Homo sapiens); test: FD-based AFM
T5 chain: SALLRN

Q: With FLLNSR as the molecule, how does the “specific interaction of the functionalized tip with PAR1 (control)” value (human PAR1) read?
A: did not interact specifically

Q: For H-SALLRN [SALLRN], which “response in platelet aggregation assays” value (platelets) is on record?
A: no response

Q: With H-SFLLAN [SFLLAN] as the molecule, how does the “change of binding strength / affinity to PAR1 in the presence of vorapaxar” value [1] read?
A: remained nearly unchanged; also recorded: no change in binding affinity

Q: With `CCOC(=O)NC1CCC2C(C1)CC1C(=O)OC(C)C1C2CCc1ccc(-c2cccc(F)c2)cn1` (centres unmarked) [vorapaxar derivative] as the molecule, how does the “dissociation rate compared with that of vorapaxar” value (PAR1) read?
A: much faster dissociation rate

B1: PAR1 36-397 (protein)
chain: ATLDPRSFLLRNPNDKYEPFWEDEEKNESGLTEYRLVSINKSSPLQKQLPAFISEDASGYLTSSWLTLFVPSVYTGVFVVSLPLNIMAIVVFILKMKVKKPAVVYMLHLATADVLFVSVLPFKISYYFSGSDWQFGSELCRFVTAAFYCNMYASILLMTVISIDRFLAVVYPMQSLSWRTLGRASFTCLAIWALAIAGVVPLLLKEQTIQVPGLNITTCHDVLNETLLEGYYAYYFSAFSAVFFFVPLIISTVCYVSIIRCLSSSAVANRSKKSRALFLSAAVFCIFIICFGPTNVLLIAHYSFLSHTSTTEAAYFAYLLCVCVSSISCCIDPLIYYYASSECQRYVYSILCCKESSDPSSY
Q: What does the source list for B1?
A: Kd [2]: ~0.35 µM; Kd [3]: ~40 µM

B2: PAR1 36-397 (protein)
chain: ATLDPRSFLLANPNDKYEPFWEDEEKNESGLTEYRLVSINKSSPLQKQLPAFISEDASGYLTSSWLTLFVPSVYTGVFVVSLPLNIMAIVVFILKMKVKKPAVVYMLHLATADVLFVSVLPFKISYYFSGSDWQFGSELCRFVTAAFYCNMYASILLMTVISIDRFLAVVYPMQSLSWRTLGRASFTCLAIWALAIAGVVPLLLKEQTIQVPGLNITTCHDVLNETLLEGYYAYYFSAFSAVFFFVPLIISTVCYVSIIRCLSSSAVANRSKKSRALFLSAAVFCIFIICFGPTNVLLIAHYSFLSHTSTTEAAYFAYLLCVCVSSISCCIDPLIYYYASSECQRYVYSILCCKESSDPSSY
Q: With B2 as the molecule, how does the Kd (SFLLAN peptide) read?
A: ~30 µM

B3: PAR1 36-397 (protein)
chain: ATLDPRSALLRNPNDKYEPFWEDEEKNESGLTEYRLVSINKSSPLQKQLPAFISEDASGYLTSSWLTLFVPSVYTGVFVVSLPLNIMAIVVFILKMKVKKPAVVYMLHLATADVLFVSVLPFKISYYFSGSDWQFGSELCRFVTAAFYCNMYASILLMTVISIDRFLAVVYPMQSLSWRTLGRASFTCLAIWALAIAGVVPLLLKEQTIQVPGLNITTCHDVLNETLLEGYYAYYFSAFSAVFFFVPLIISTVCYVSIIRCLSSSAVANRSKKSRALFLSAAVFCIFIICFGPTNVLLIAHYSFLSHTSTTEAAYFAYLLCVCVSSISCCIDPLIYYYASSECQRYVYSILCCKESSDPSSY
Q: Which Kd (SALLRN peptide) does the source give for B3 here?
A: ~3500 µM
